Results as given in ChEMBL document CHEMBL1127023, “Nonpeptide angiotensin II receptor antagonists. Synthesis and biological activity of benzimidazoles” (J Med Chem, 1993).

Columns and labels:
[1] = In vitro for inhibition of specific binding of [125I]-angiotensin II (0.2 nM) to bovine adrenal cortex
[2] = target: Angiotensin II receptor (Rattus norvegicus) (UniProt P29089+P25095+P35351); assay: In vivo inhibition of angiotensin II (0.1 ug/kg) induced increase in blood pressure in conscious male rat at 3 mg/kg for 3h/7h.; format: functional, organism-based; parameters: dose 3 mg/kg
Summary of the method: (§1)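 Conscious male Jcl:Sprague-Dawley rats (300–400 g), femoral artery and vein cannulated under pentobarbital the day before. AII 100 ng/kg iv was given twice as control. Compound was dosed orally as a gum arabic suspension, then AII challenges were repeated. Pressor-response inhibition was read at 3 and 7 h after dosing, from duplicate experiments.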

[3] = system: Rattus norvegicus; assay: In vivo for inhibition of the Angiotensin II (0.1 ug/kg) induced increase in blood pressure in conscious male rat at 30 mg/kg for 3h/7h; format: functional
Summary of the method: as §1

[4] = system: Rattus norvegicus; assay: In vivo inhibition of angiotensin II (0.1 ug/kg) induced increase in blood pressure in conscious male rat at 10 mg/kg for 3h/7h; format: functional
Summary of the method: as §1

[5] = system: Rattus norvegicus; assay: In vivo for inhibition of the Angiotensin II (0.1 ug/kg) induced increase in blood pressure in conscious male rat at 100 mg/kg for 3h/7h; format: functional
Summary of the method: as §1

[6] = system: Rattus norvegicus; assay: In vivo for inhibition of the Angiotensin II (0.1 ug/kg) induced increase in blood pressure in conscious male rat at 10 mg/kg for 0.5h/1h; format: functional
[7] = In vitro for inhibition of specific binding of [125I]-angiotensin II (0.02 nM) to bovine adrenal cortex; format: tissue-based, Bos taurus
[8] = system: Rattus norvegicus; assay: In vivo inhibition of angiotensin II (0.1 ug/kg)-induced increase in blood pressure in conscious male rat at 10 mg/kg for 3h/7h; format: functional
Summary of the method: as §1

| SMILES | IC50 [1] [nM] | inhibition [2] [%] | inhibition in vivo at 30 mg/kg [3] [%] | further results |
| --- | --- | --- | --- | --- |
| CCCCc1nc2cccc(OC)c2n1Cc1ccc(-c2ccccc2-c2nn[nH]n2)cc1 | 2800 | -6 | – | – |
| CCCCc1nc2cc(C)cc(C(=O)OC)c2n1Cc1ccc(-c2ccccc2-c2nn[nH]n2)cc1 | 870 | 41 | – | – |
| CCCCc1nc2cccc(CC(=O)O)c2n1Cc1ccc(-c2ccccc2-c2nn[nH]n2)cc1 | 2600 | – | – | – |
| CCCCc1nc2cccc(C(=O)OCC)c2n1Cc1ccc(-c2ccccc2-c2nn[nH]n2)cc1 | 1400 | 51 | – | – |
| CCCCc1nc2cccc(C(=O)OC)c2n1Cc1ccc(-c2ccccc2-c2nn[nH]n2)cc1 | 320 | 78 | – | – |
| CCCCc1nc2c(C(=O)O)cccc2n1Cc1ccc(-c2ccccc2-c2nn[nH]n2)cc1 | > 10000 | – | – | inhibition in vivo at 10 mg/kg [4]: 19% |
| CCCCc1nc2cccc(CO)c2n1Cc1ccc(-c2ccccc2-c2nn[nH]n2)cc1 | 450 | 16 | 41 | – |
| CCCCc1nc2cc(OC)ccc2n1Cc1ccc(-c2ccccc2-c2nn[nH]n2)cc1 | 910 | – | – | inhibition in vivo at 100 mg/kg [5]: 84%; inhibition in vivo at 10 mg/kg [6]: 60% |
| CCCCc1nc2cccc(COC)c2n1Cc1ccc(-c2ccccc2-c2nn[nH]n2)cc1 | 600 | 54 | – | – |
| CCCCc1nc2ccc(Cl)cc2n1Cc1ccc(-c2ccccc2-c2nn[nH]n2)cc1 | 3100 | – | 18 | inhibition in vivo at 10 mg/kg [6]: 23% |
| CCCCc1nc2cccc(C(=O)O)c2n1Cc1ccc(-c2ccccc2C(=O)O)cc1 | 660 | 2 | 46 | – |
| CCCCc1nc2cc(Cl)ccc2n1Cc1ccc(-c2ccccc2-c2nn[nH]n2)cc1 | 1500 | – | -8 | inhibition in vivo at 10 mg/kg [6]: 45% |
| CCCCc1nc2cccc(CC(=O)OCC)c2n1Cc1ccc(-c2ccccc2-c2nn[nH]n2)cc1 | 250 | 24 | 82 | – |
| CCCCc1nc2cc(Cl)cc(C(=O)O)c2n1Cc1ccc(-c2ccccc2-c2nn[nH]n2)cc1 | – | 23 | – | – |
| CCCCc1nc2c(C(N)=O)cccc2n1Cc1ccc(-c2ccccc2-c2nn[nH]n2)cc1 | – | – | 28 | – |
| CCCCc1nc2ccc(C)c(C(=O)OCC)c2n1Cc1ccc(-c2ccccc2-c2nn[nH]n2)cc1 | – | 13 | 100 | IC50 [7]: 910 nM |
| CCCCOC(=O)c1cccc2nc(CCCC)n(Cc3ccc(-c4ccccc4-c4nn[nH]n4)cc3)c12 | 1200 | 9 | 78 | – |
| CCCCc1nc2cc(C)cc(C(=O)O)c2n1Cc1ccc(-c2ccccc2-c2nn[nH]n2)cc1 | 1300 | 80 | – | – |
| CCCCc1nc2ccc(C(=O)O)cc2n1Cc1ccc(-c2ccccc2-c2nn[nH]n2)cc1 | 9000 | – | 9 | – |
| CCCCc1nc2ccc(C)c(C(=O)O)c2n1Cc1ccc(-c2ccccc2-c2nn[nH]n2)cc1 | 340 | 40 | – | – |
| CCCCc1nc2cccc(C(=O)O)c2n1Cc1ccc(-c2ccccc2-c2nnnn2C)cc1 | 3400 | 77 | – | – |

Second part, led by results:

| IC50 [1] [nM] | SMILES | inhibition [2] [%] | inhibition in vivo at 30 mg/kg [3] [%] | further results |
| --- | --- | --- | --- | --- |
| 440 | CCCCc1nc2ccc(C(=O)OC)cc2n1Cc1ccc(-c2ccccc2-c2nn[nH]n2)cc1 | – | 0 | – |
| 550 | CCCCc1nc2cccc(C(=O)O)c2n1Cc1ccc(-c2ccccc2-c2nn[nH]n2)cc1 | 91 | – | – |
| 740 | CCCCc1nc2cc(C(=O)OC)ccc2n1Cc1ccc(-c2ccccc2-c2nn[nH]n2)cc1 | – | – | inhibition in vivo at 100 mg/kg [5]: -13% |
| 440 | CCCCc1nc2cc(Cl)cc(C(=O)OC)c2n1Cc1ccc(-c2ccccc2-c2nn[nH]n2)cc1 | 57 | – | – |
| 1100 | CCCCc1nc2ccccc2n1Cc1ccc(-c2ccccc2C(=O)O)cc1 | – | – | inhibition in vivo at 100 mg/kg [5]: 45%; inhibition in vivo at 10 mg/kg [6]: 20% |
| 1100 | CCCCc1nc2ccc(OC)cc2n1Cc1ccc(-c2ccccc2-c2nn[nH]n2)cc1 | – | – | inhibition in vivo at 100 mg/kg [5]: 5%; inhibition in vivo at 10 mg/kg [6]: 77% |
| 5500 | CCCCc1nc2cc(C(=O)O)ccc2n1Cc1ccc(-c2ccccc2-c2nn[nH]n2)cc1 | 7 | – | – |
| 330 | CCCCc1nc2cccc(C)c2n1Cc1ccc(-c2ccccc2-c2nn[nH]n2)cc1 | 8 | – | – |
| 1100 | CCCCc1nc2cccc(O)c2n1Cc1ccc(-c2ccccc2-c2nn[nH]n2)cc1 | 2 | 56 | – |
| 7200 | CCCCc1nc2c(C(=O)OC)cccc2n1Cc1ccc(-c2ccccc2-c2nn[nH]n2)cc1 | – | 9 | – |
| 2400 | CCCCc1nc2cccc(CN(C)C)c2n1Cc1ccc(-c2ccccc2-c2nn[nH]n2)cc1 | 12 | – | – |
| 540 | CCCCc1nc2cccc(C(=O)NC(C)C)c2n1Cc1ccc(-c2ccccc2-c2nn[nH]n2)cc1 | – | – | – |
| 900 | CCCCc1nc2ccccc2n1Cc1ccc(-c2ccccc2-c2nn[nH]n2)cc1 | – | 18 | inhibition in vivo at 10 mg/kg [6]: 52%; inhibition in vivo at 10 mg/kg [8]: 13% |
